What was measured:
A2780 = experiment: Inhibitory activity against ovarian tumor cell line A2780 after 72 hr continuous exposure to compound; format: functional, cell-based; conditions: Homo sapiens, A2780, 72 h
How it was run: (§1)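 Log-phase cells were plated in triplicate at 2500–3500 cells/well, and the compound was added 24 h later for 72 h continuous exposure. […] Media: A2780/143B DMEM+5% FBS; HT29 DMEM+10% FBS; HCT116 RPMI+10% FBS; ADDP (cisplatin-resistant A2780) RPMI+5% FBS.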

[1] = target: Serine/threonine-protein phosphatase 2A catalytic subunit (Gallus gallus); experiment: Inhibitory activity against partially purified (chicken skeletal muscle) Protein phosphatase 2A
HCT-116 = experiment: Inhibitory activity against colon tumor cell line HCT116 after 72 hr continuous exposure to compound; format: functional, cell-based; conditions: Homo sapiens, HCT-116, 72 h; how it was run: as §1
HT-29 = experiment: Inhibitory activity against colon tumor cell line HT-29 after 72 hr continuous exposure to compound; format: functional, cell-based; conditions: Homo sapiens, HT-29, 72 h; how it was run: as §1
143B = experiment: Inhibitory activity against tumor osteosarcoma cell line 143B after 72 hr continuous exposure to compound; format: functional, cell-based; conditions: Homo sapiens; how it was run: as §1
ADDP cell line = experiment: Inhibitory activity against ovarian tumor cell line ADDP after 72 hr continuous exposure to compound; format: functional, cell-based; conditions: Homo sapiens; how it was run: as §1
[2] = target: Serine/threonine-protein phosphatase 2A catalytic subunit alpha isoform (Homo sapiens) (UniProt P67775); experiment: The compound was tested for the selectivity against protein phosphatases 2A
L1210 = experiment: Inhibitory activity against L1210 leukemia cells; format: functional, cell-based; conditions: Mus musculus
DNA topoisomerase 2 = target: T1, DNA topoisomerase 2 (Drosophila melanogaster, UniProt P15348); experiment: Inhibition of topoisomerase IIin vitro through a novel, non-DNA-strandcleaving mechanism
T1 sequence (P15348 whole entry): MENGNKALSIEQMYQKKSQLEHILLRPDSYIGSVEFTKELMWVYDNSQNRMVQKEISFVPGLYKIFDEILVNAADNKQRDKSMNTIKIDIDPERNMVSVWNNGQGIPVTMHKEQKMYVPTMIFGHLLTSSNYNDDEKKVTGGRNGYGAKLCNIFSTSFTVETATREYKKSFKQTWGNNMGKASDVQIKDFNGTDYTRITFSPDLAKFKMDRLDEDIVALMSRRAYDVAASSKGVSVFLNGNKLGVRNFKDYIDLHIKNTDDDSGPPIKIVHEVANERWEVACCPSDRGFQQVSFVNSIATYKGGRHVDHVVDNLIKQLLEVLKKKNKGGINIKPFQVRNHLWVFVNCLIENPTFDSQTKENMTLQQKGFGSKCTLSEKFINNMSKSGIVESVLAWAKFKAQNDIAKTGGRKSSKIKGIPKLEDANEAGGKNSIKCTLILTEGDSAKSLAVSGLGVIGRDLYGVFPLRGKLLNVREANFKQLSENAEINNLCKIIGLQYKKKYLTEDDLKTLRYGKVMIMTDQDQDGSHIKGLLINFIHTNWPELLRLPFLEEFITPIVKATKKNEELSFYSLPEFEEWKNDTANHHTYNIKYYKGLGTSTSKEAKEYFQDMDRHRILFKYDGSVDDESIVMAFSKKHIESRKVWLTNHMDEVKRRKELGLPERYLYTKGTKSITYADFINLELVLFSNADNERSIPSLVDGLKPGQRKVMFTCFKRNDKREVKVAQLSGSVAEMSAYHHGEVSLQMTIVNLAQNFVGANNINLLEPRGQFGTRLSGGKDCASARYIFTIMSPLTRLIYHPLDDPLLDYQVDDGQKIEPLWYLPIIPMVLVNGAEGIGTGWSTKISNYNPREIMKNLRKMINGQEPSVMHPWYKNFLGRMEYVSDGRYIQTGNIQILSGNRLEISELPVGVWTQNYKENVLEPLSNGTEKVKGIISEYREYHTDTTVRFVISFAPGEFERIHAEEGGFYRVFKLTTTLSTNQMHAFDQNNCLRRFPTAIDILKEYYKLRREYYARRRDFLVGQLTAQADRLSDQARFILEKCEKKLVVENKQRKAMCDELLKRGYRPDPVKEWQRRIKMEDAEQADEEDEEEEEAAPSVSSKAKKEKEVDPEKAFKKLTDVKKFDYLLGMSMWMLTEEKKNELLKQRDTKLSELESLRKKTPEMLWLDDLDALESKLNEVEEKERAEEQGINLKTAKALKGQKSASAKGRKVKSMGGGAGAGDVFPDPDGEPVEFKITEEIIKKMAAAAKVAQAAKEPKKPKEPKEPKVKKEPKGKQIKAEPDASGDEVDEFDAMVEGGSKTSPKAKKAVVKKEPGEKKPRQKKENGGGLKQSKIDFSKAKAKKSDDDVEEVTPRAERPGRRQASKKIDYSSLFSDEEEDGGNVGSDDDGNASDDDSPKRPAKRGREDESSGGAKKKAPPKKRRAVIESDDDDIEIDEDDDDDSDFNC

Serine/threonine-protein phosphatase 2A catalytic subunit alpha isoform (Homo sapiens), sequence (P67775 whole entry, canonical isoform): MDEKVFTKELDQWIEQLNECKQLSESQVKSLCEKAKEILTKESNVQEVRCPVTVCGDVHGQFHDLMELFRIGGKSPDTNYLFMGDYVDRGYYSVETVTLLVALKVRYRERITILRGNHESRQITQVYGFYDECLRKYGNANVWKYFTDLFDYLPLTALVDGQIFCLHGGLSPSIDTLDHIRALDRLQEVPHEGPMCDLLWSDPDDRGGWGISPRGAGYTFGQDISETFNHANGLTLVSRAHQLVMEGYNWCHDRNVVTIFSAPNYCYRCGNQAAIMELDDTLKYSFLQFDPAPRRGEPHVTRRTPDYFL

Compound	IC50 (A2780) [µM]	IC50 [1] [µM]	IC50 (HCT-116) [µM]	IC50 (HT-29) [µM]	IC50 (143B) [µM]	IC50 (ADDP cell line) [µM]	Selectivity [2]	IC50 (L1210) [µM]	IC50 (DNA topoisomerase 2) [µM]
COC1OC(=O)[C@H]2[C@@H]1[C@@H]1CC[C@H]2O1 (some centres undefined)	538	> 1000	143	28	> 1000	323	–	–	–
CCCOC1OC(=O)[C@H]2[C@@H]1[C@@H]1CC[C@H]2O1 (some centres undefined)	375	–	195	41	> 1000	535	–	–	–
CCOC1OC(=O)[C@H]2[C@@H]1[C@@H]1CC[C@H]2O1 (some centres undefined)	100	–	80	26	103	107	–	–	–
O=C1OC(=O)[C@H]2[C@@H]1[C@@H]1CC[C@H]2O1	50	–	24	33	43	47	–	–	–
COC(=O)C1C(C(=O)O)[C@@H]2CC[C@H]1O2 (single isomer, unassigned)	100	–	76	105	118	180	–	–	–
CCCOC(=O)C1C(C(=O)O)[C@@H]2CC[C@H]1O2 (single isomer, unassigned)	–	–	75	15	–	315	–	–	–
CCOC(=O)C1C(C(=O)O)[C@@H]2CC[C@H]1O2 (single isomer, unassigned)	185	0.45	266	243	437	330	6.6	–	–
C[C@@]12C(=O)OC(=O)[C@]1(C)[C@H]1CC[C@@H]2O1 [CANTHARIDIN]	10	–	9	6.4	10	11	–	–	–
C[C@@](O)(/C=C/[C@H]1CC=CC(=O)O1)[C@@H](C[C@@H](O)\C=C/C=C\C=C\CO)OP(=O)(O)O [FOSTRIECIN]	–	0.0034	–	–	–	–	–	0.46	40

From ChEMBL document CHEMBL1133252 (Bioorg Med Chem Lett, 2000)
